Active and inactive are the calls of the source. No cut-off for these calls is given here.
How the values were obtained:
SH-SY5Y [1] = assay: Neuroprotective activity in human SH-SY5Y cells assessed as inhibition of CHP and TBHP-induced cell death at 10 uM incubated for 30 mins prior to challenge measured after 3 hrs by MTT assay; format: functional, cell-based
Method in brief: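 SH-SY5Y human neuroblastoma cells pretreated with compound at 10 µM for 30 min, then exposed to cumene hydroperoxide (CHP) or tert-butyl hydroperoxide (TBHP) at 300 µM for 3 h. Viability read by MTT and expressed relative to untreated control set as 100%. Mean ± SEM, n = 3; ANOVA.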

SH-SY5Y [2] = assay: Neuroprotective activity in human SH-SY5Y cells assessed as inhibition of MPP+-induced cell death after 24 hrs by MTT assay; format: functional, cell-based
Method in brief: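 SH-SY5Y neuroblastoma cells co-treated with MPP+ (1 mM) and compound (10–30 µM) at the same time for 24 h. MTT read-out, given as percent viability versus control without MPP+. Mean ± SEM, n = 4; ANOVA.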

SH-SY5Y [3] = assay: Neuroprotective activity in MPP+-stimulated human SH-SY5Y cells assessed as cell survival at 30 uM measured 24 hrs after MPP+-challenge by MTT assay; format: functional; details: read-out: Survival
Method in brief: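 SH-SY5Y neuroblastoma cells were co-treated with MPP+ (1 mM) and test compound (10–30 µM) for 24 h, with no pretreatment. Viability was read by MTT assay and given as percent of control without MPP+. Values are mean ± SEM, n = 4, compared by ANOVA.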

[4] = Cytotoxicity against human SH-SY5Y cells assessed as cell viability at 300 uM by MTT assay; format: cell-based; details: read-out: Activity
Method in brief: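 SH-SY5Y human neuroblastoma cells were exposed to cumene hydroperoxide (CHP) or tert-butyl hydroperoxide (TBHP) at 300 µM for 3 h. Viability was read by MTT assay and expressed relative to untreated control cultures set as 100%. Values are mean ± SEM, n = 3, compared by ANOVA.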

SMILES: C=CCc1cc(-c2cc(CCC)ccc2O)ccc1O
- inhibition (SH-SY5Y [1]): Active
- inhibition (SH-SY5Y [2]): Dose-dependent effect
- viability at 30 µM (SH-SY5Y [3]): 83%

SMILES: CCCc1ccc(O)c(-c2ccc(O)c(CCC)c2)c1
- inhibition (SH-SY5Y [1]): Active
- inhibition (SH-SY5Y [2]): Dose-dependent effect
- viability at 30 µM (SH-SY5Y [3]): 91%

SMILES: CC(C)(OO)c1ccccc1 [CUMENE HYDROPEROXIDE]
- viability at 300 µM [4]: 64%

SMILES: C=CCc1cc(-c2ccc(O)c(CC=C)c2)ccc1O
- inhibition (SH-SY5Y [1]): Active
- inhibition (SH-SY5Y [2]): Dose-dependent effect

SMILES: C=CCc1ccc(O)c(-c2ccc(O)c(CC=C)c2)c1
- inhibition (SH-SY5Y [1]): Active
- inhibition (SH-SY5Y [2]): Dose-dependent effect

SMILES: C=CCc1cc(-c2cccc(O)c2CC=C)ccc1O
- inhibition (SH-SY5Y [1]): Active
- inhibition (SH-SY5Y [2]): Dose-dependent effect
- viability at 30 µM (SH-SY5Y [3]): 79%

SMILES: C#CCc1ccc(O)c(-c2ccc(O)c(CC=C)c2)c1
- inhibition (SH-SY5Y [1]): Active
- inhibition (SH-SY5Y [2]): Dose-dependent effect
- viability at 30 µM (SH-SY5Y [3]): 80%

SMILES: CC(C)(C)OO [TERT-BUTYL HYDROPEROXIDE]
- viability at 300 µM [4]: 72%

SMILES: C=CCc1ccc(O)c(-c2ccc(O)c(CCC)c2)c1
- inhibition (SH-SY5Y [1]): Active
- inhibition (SH-SY5Y [2]): Dose-dependent effect
- viability at 30 µM (SH-SY5Y [3]): 87%

— ChEMBL document CHEMBL1932954, “An expedient synthesis of honokiol and its analogues as potential neuropreventive agents” (Bioorg Med Chem Lett, 2012)
